Measured values as given in ChEMBL document CHEMBL1124412, “Long acting dihydropyridine calcium antagonists. 2. 2-[2-Aminoheterocycloethoxy]methyl derivatives” (J Med Chem, 1989).

Assays:
[1] = organism: Rattus norvegicus; assay: Concentration required to inhibit calcium-induced constriction of potassium-depolarized rat aorta by 50%; assay type: functional
[2] = organism: Cavia porcellus; assay: In vitro assessment of negative inotropy in the isolated Langendorff perfused guinea pig heart; assay type: functional
[3] = system: Canis familiaris; assay: Percent decrease in coronary vascular resistance in dogs at 150 u/kg intravenous dose; assay type: functional, Canis lupus familiaris
Outline: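 Anaesthetized beagle dogs were implanted with catheters for blood pressure, left ventricular pressure and intravenous dosing, and given 150 µg/kg i.v. Coronary blood flow was measured by hydrogen clearance with platinum electrodes in the coronary sinus and femoral artery, and cardiac output by thermodilution. Coronary vascular resistance was derived from these measurements, and the duration-of-action half-life was followed in hours.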

SMILES | IC50 [1] [nM] | pIC25 [2] | Decrease in CVR [3] [%]
CCO/C(O)=C1\C(COCCNc2nccnc2Cl)=NC(C)=C(C(=O)OC)C1c1cccc(Cl)c1Cl (stereo unspecified) | 2.51 | 7.4 | –
CCO/C(O)=C1\C(COCCNC2=NC(=O)C(C)(C)N2)=NC(C)=C(C(=O)OC)C1c1cccc(Cl)c1Cl (stereo unspecified) | 20 | 6.2 | –
CCO/C(O)=C1\C(COCCNc2cc(NC)ncn2)=NC(C)=C(C(=O)OC)C1c1cccc(Cl)c1Cl (stereo unspecified) | 3.16 | 7.2 | –
CCO/C(O)=C1\C(COCCNc2ccnc(O)n2)=NC(C)=C(C(=O)OC)C1c1cccc(Cl)c1Cl (stereo unspecified) | 1.58 | 6.7 | 62
CCO/C(O)=C1\C(COCCNc2n[nH]c(N)n2)=NC(C)=C(C(=O)OC)C1c1ccccc1Cl (stereo unspecified) | 20 | 6.2 | –
CCO/C(O)=C1\C(COCCNc2cc(O)ncn2)=NC(C)=C(C(=O)OC)C1c1cccc(Cl)c1Cl (stereo unspecified) | 1.26 | 7.2 | –
CCO/C(O)=C1\C(C)=NC(COCCNc2n[nH]c(N)n2)=C(C(=O)OC)C1c1cccc(Cl)c1Cl (stereo unspecified) | 100 | 5.5 | –
CCO/C(O)=C1\C(COCCNc2nccc(O)n2)=NC(C)=C(C(=O)OC)C1c1cccc(Cl)c1Cl (stereo unspecified) | 2.51 | 6.7 | 70
CCO/C(O)=C1\C(COCCNc2n[nH]c(N)n2)=NC(C)=C(C(=O)OC)C1c1cccc(Cl)c1Cl (stereo unspecified) | 6.31 | 6.3 | 70
CCO/C(O)=C1\C(COCCNc2nc(N)n(C)n2)=NC(C)=C(C(=O)OC)C1c1cccc(Cl)c1Cl (stereo unspecified) | 3.98 | 6.8 | –
CCO/C(O)=C1\C(COCCNc2noc(N)n2)=NC(C)=C(C(=O)OC)C1c1cccc(Cl)c1Cl (stereo unspecified) | 3.16 | 7.3 | 76
CCO/C(O)=C1\C(COCCNc2n[nH]c(N)n2)=NC(C)=C(C(=O)OC)C1c1cccc(Cl)c1 (stereo unspecified) | 126 | – | –
CCO/C(O)=C1\C(COCCNc2n[nH]c(N)n2)=NC(C)=C(C(=O)OC)C1c1cccc(C(F)(F)F)c1Cl (stereo unspecified) | 3.98 | 6.3 | –
CCO/C(O)=C1\C(COCCNc2nc(O)cs2)=NC(C)=C(C(=O)OC)C1c1cccc(Cl)c1Cl (stereo unspecified) | 20 | 6.1 | –
CCO/C(O)=C1\C(COCCNc2n[nH]c(O)n2)=NC(C)=C(C(=O)OC)C1c1cccc(Cl)c1Cl (stereo unspecified) | 10 | 6.4 | –
CCOC(=O)NC(=S)NCCOCC1=C(C(=O)OCC)C(c2cccc(Cl)c2Cl)/C(=C(\O)OC)C(C)=N1 (stereo unspecified) | 31.6 | 6.2 | –
CCO/C(O)=C1\C(COCCNc2n[nH]c(N)n2)=NC(C)=C(C(=O)OC)C1c1cccnc1Cl (stereo unspecified) | 316 | 6 | –
CCO/C(O)=C1\C(COCCNc2nc(O)cc(-c3ccccc3)n2)=NC(C)=C(C(=O)OC)C1c1cccc(Cl)c1Cl (stereo unspecified) | 7.94 | 6.9 | –
CCO/C(O)=C1\C(COCCNc2nccnc2NC)=NC(C)=C(C(=O)OC)C1c1cccc(Cl)c1Cl (stereo unspecified) | 5.01 | 7 | –
CCO/C(O)=C1\C(COCCNc2cc(Cl)ncn2)=NC(C)=C(C(=O)OC)C1c1cccc(Cl)c1Cl (stereo unspecified) | 12.6 | 7.7 | –
CCO/C(O)=C1\C(COCC/N=C(/N)S)=NC(C)=C(C(=O)OC)C1c1cccc(Cl)c1Cl (stereo unspecified) | 1 | 7.2 | –
CCO/C(O)=C1\C(COCCNc2n[s+]([O-])nc2N)=NC(C)=C(C(=O)OC)C1c1cccc(Cl)c1Cl (stereo unspecified) | 15.8 | 7 | –
CCO/C(O)=C1\C(COCCNc2n[s+]([O-])nc2OC)=NC(C)=C(C(=O)OC)C1c1cccc(Cl)c1Cl (stereo unspecified) | 10 | 7.1 | –
COC(=O)C1=C(C)NC(C)=C(C(=O)OC)C1c1ccccc1[N+](=O)[O-] [NIFEDIPINE] | – | 7.5 | 77
